Laboratory results taken from the EternaBench riboswitch data.

Key:
[1] = test system: MS2 coat protein; experiment: apparent Kd, MS2 coat protein; higher = weaker binding; RNA-MaP array; tryptophan 2.4 mM where present
Method in brief: (§1)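 The titrant was SNAP-549-labelled MS2 coat protein, run from 0.7 or 1.5 nM in doubling steps to 3 µM. It was applied to designs transcribed by stalled E. coli RNA polymerase on Illumina sequencing-chip clusters, without ligand first and then with constant ligand, in 100 mM Tris-HCl pH 7.5, 80 mM KCl, 4 mM MgCl2, BSA, DTT, yeast tRNA and Tween-20. The apparent Kd is the median of filtered per-cluster binding-curve fits, with green signal normalised to red-channel RNA signal and control-cluster median Fmax.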

[2] = test system: MS2 coat protein; experiment: apparent Kd, MS2 coat protein; higher = weaker binding; RNA-MaP array; theophylline 2 mM where present
Method in brief: as §1

[3] = designed as: OFF switch for tryptophan, no ligand
[4] = ligand present: tryptophan, designed as: OFF switch for tryptophan
[5] = designed as: ON switch for tryptophan, no ligand
[6] = ligand present: tryptophan, designed as: ON switch for tryptophan
[7] = designed as: ON switch for theophylline, no ligand
[8] = ligand present: theophylline, designed as: ON switch for theophylline
[9] = designed as: OFF switch for theophylline, no ligand
[10] = ligand present: theophylline, designed as: OFF switch for theophylline

AGCACUGUGACGGCCGCCACUACAUAAAUAGGGUGGUCAGGUUCAUUACAUGAGGAUCACCCAUGUAGGACCGGGUCUCAGUGCA
apparent Kd [1, 3]: 0.00999 µM
apparent Kd [1, 4]: 0.00955 µM

GUUAUAACAAAAGUUGUAACAGUGGGUGAACGAGGACCGGUACGGCCGCCACUCGGACAUGAGGAUCACCCAUGUCCAUGUGAAA
apparent Kd [1, 3]: 0.0162 µM
apparent Kd [1, 4]: 0.0403 µM

GCGCGGCGAGUGCGGCGUGUUCCGCUCCGUCGAGGACCGGUACGGCCGCCACUCGACAUGAGGAUCACCCAUGUCGCCGCGCGUC
apparent Kd [1, 3]: 0.0121 µM
apparent Kd [1, 4]: 0.0123 µM

GAGUACACUACGGCCGCCACUCAAGGAGCUACAUAGCUCCUAGACAUGAGGAUCACCCAUGUACCGAGGACCGGGUAGAUCCUUA
apparent Kd [1, 5]: 0.187 µM
apparent Kd [1, 6]: 0.0973 µM

ACAUGACAACAUGAGGAUCACCCAUGUCAUCGAGGACCGGUACGGCCGCCACUCGGUCAAUAUGAUACUUGUCAUGAACAUGAGG
apparent Kd [1, 3]: 0.0187 µM
apparent Kd [1, 4]: 0.0235 µM

GGUAUGUAUUCGGAAACGAAUGCAUACCAACGAGGACCGGUACGGCCGCCACUCGGCGGCGAUCAACAUGAGGAUCACCCAUGUA
apparent Kd [1, 3]: 0.0404 µM
apparent Kd [1, 4]: 0.031 µM

CACAGUGCGAAAUUGAAUUCGCACGAUCCUCGAGGACCGGUACGGCCGCCACUCGCGCGGGUCGUACAUGAGGAUCACCCAUGUC
apparent Kd [1, 5]: 0.257 µM
apparent Kd [1, 6]: 0.368 µM

AACUACUCGAGGUGAUCCUACGAGUGGCAACGAGGACCGGUACGGCCGCCACUCGAAUAAACAUGAGGAUCACCCAUGUACAAAU
apparent Kd [1, 5]: 0.081 µM
apparent Kd [1, 6]: 0.0837 µM

AAAACAUGAGGAUCACCACAUGACAUGAGGCGAGGACCGGUACGGCCGCCACUCGACAUACAUGAGGAUCACCCAUGUUUGUUGU
apparent Kd [1, 3]: 0.217 µM
apparent Kd [1, 4]: 0.269 µM

AGAUGAGUCACGGCCGCCACUCUUAUCAGGAUCACCCAUGGUUAACAUGAGGAUCACCCAUGUCUGAGGACCGGGUGAUGAGCAU
apparent Kd [1, 3]: 0.0216 µM
apparent Kd [1, 4]: 0.0239 µM

AAUAAUAGGUGAUCCUAACGAGUGGCAUAACGAGGACCGGUACGGCCGCCACUCGAACAUGAGGAUCACCCAUGUAGUCACUCGA
apparent Kd [1, 5]: 0.189 µM
apparent Kd [1, 6]: 0.362 µM

GAUCAAAGAUCACAUGAGGAUCACCCAUGUCGAGGACCGGUACGGCCGCCACUCGCGGCGGUGAAAAUAGAUACAAAGUAUCUAU
apparent Kd [1, 3]: 0.0776 µM
apparent Kd [1, 4]: 0.347 µM

AUCUAUAGAGCGGCCGCCACUGAAUACAUGAGGAUCACCCAUGUAAUGUUAAGGUGGUCCUAGCUCAGGACCGGGCUCUAUAGAU
apparent Kd [1, 3]: 0.0365 µM
apparent Kd [1, 4]: 0.0222 µM

UUUGUAAUUGUCUGGUAGAUUUAUUUAUUUCGAGGACCGGUACGGCCGCCACUCGUUAAUUACAUGAGGAUCACCCAUGUUAGCU
apparent Kd [1, 3]: 0.0134 µM
apparent Kd [1, 4]: 0.0132 µM

GCUACAUGAGGAUCACCCAUGUAUGCGAGUCGAGGACCGGUACGGCCGCCACUCGCUUAACAUGAGGAUCACCCAUGUUACUCGC
apparent Kd [1, 5]: 0.0646 µM
apparent Kd [1, 6]: 0.0311 µM

AAGGCACGAGACAUGAGGAUCACCCAUGUUCGAGGACCGGUACGGCCGCCACUCGGUGGACUCAUGGUAAAGCCGGUGAGCCAAA
apparent Kd [1, 5]: 0.0194 µM
apparent Kd [1, 6]: 0.0372 µM

AGCGUGCAUCGGAAAACGAUGUACGCAAAUCGAGGACCGGUACGGCCGCCACUCGUCCUCAACAUGAGGAUCACCCAUGUAAUAA
apparent Kd [1, 3]: 0.0191 µM
apparent Kd [1, 4]: 0.0347 µM

CUUAUAUAUACGGCCGCCACUUACUCAUGAGGUAACAACAUGAGGAUCACCCAUGUUUGAGGAUCAAGGACCGGGUAUAUAUAAG
apparent Kd [1, 5]: 0.0253 µM
apparent Kd [1, 6]: 0.0182 µM

ACAUUGCGCUCGGCCGCCACUGGCUUAUGAUUAUAAGCAUUAAUGAACAUGAGGAUCACCCAUGUCAGGACCGGGAGCGAACCAU
apparent Kd [1, 5]: 0.014 µM
apparent Kd [1, 6]: 0.0166 µM

AAUAACAUGAGGAUCACCCAUGUAAGUAAACGAGGACCGGUACGGCCGCCACUCGAAUAAAUAAAGUACCGGUAAGAUCCAUAGA
apparent Kd [1, 5]: 0.0213 µM
apparent Kd [1, 6]: 0.0239 µM

ACAUGUUGGUGGUAUCUACGAAGGCGGAAACGAGGACCGGUACGGCCGCCACUCGGCGACAUGAGGAUCACCCAUGUGGUUAAGA
apparent Kd [1, 3]: 0.072 µM
apparent Kd [1, 4]: 0.0464 µM

UAAACUACACAUGAGGAUCACCCAUGUGGCCGAGGACCGGUACGGCCGCCACUCGUGUGUUAAUAAAAGAACCGCAAAGUUCUGU
apparent Kd [1, 5]: 0.268 µM
apparent Kd [1, 6]: 0.0833 µM

GCUAGGUCUACGGCCGCCACUAGACGUGGGUAAGACAUGAGGAUCACCCAUGUACUACAGGCGGAUAGGACCGGGUAGACCUAGC
apparent Kd [1, 5]: 0.114 µM
apparent Kd [1, 6]: 0.0143 µM

CUACAUUUGUAGAAACCGGUCAACAAUAAUCGAGGACCGGUACGGCCGCCACUCGUAUAAUUUAUUACAUGAGGAUCACCCAUGU
apparent Kd [1, 5]: 0.0137 µM
apparent Kd [1, 6]: 0.0138 µM

GCUAGGUCUACGGCCGCCACUAGACGUGGGUAAGACAUGAGGAUCACCCAUGUACUACGGGCGCUUAGGACCGGGUAGACCUAGC
apparent Kd [1, 5]: 0.204 µM
apparent Kd [1, 6]: 0.0175 µM

AGACCCUUCACGGCCGCCACUCAUUUUAAGUAGAGAGAGUACAUGAGGAUCACCCAUGUGAGAGAGAGGACCGGGUGAGAUAUUA
apparent Kd [1, 5]: 0.0175 µM
apparent Kd [1, 6]: 0.0196 µM

CUACAUUUGUAGAAACCGGUCACCAUUAUUCGAGGACCGGUACGGCCGCCACUCGUAUCAUGUGAUACAUGAGGAUCACCCAUGU
apparent Kd [1, 5]: 0.0288 µM
apparent Kd [1, 6]: 0.0285 µM

UAAAACAUGAGGAUCACCCAUGUAAUUGAUACCAGAGUGAUGAUCCUCCCUUGGCAGCAAAACGCUGAUUGAUUACAAUCAGCGA
apparent Kd [2, 7]: 0.0543 µM
apparent Kd [2, 8]: 0.207 µM

UCCUCCUCCGCAAGGAGGAGGAGUUGCGAUACCAGCACGGUAACGUGCCCUUGGCAGCGCACAUGAGGAUCACCCAUGUCAUGUU
apparent Kd [2, 9]: 0.0176 µM
apparent Kd [2, 10]: 0.0223 µM

AUACCUAAUGUUACAUUUUCCUUUUCAGAUACCAGACUUUACGUUGUCCCUUGGCAGCUGUAUCACAUGAGGAUCACCCAUGUUG
apparent Kd [2, 7]: 0.0166 µM
apparent Kd [2, 8]: 0.0169 µM

CACUUCAUGUGAGAUACCAGUGCCUUACAUGAGGAUCACCCAUGUCGUAAUGUGGAGAAGCACCCUUGGCAGCUCGCUUCGAGUG
apparent Kd [2, 7]: 0.0839 µM
apparent Kd [2, 8]: 0.0717 µM

ACCGCAGGUCCUGAUACCAGAGACAUGAGGAUCACCCAUGUCCGAUCGUCCUGCCUCAGGCUCCCUUGGCAGCAGGGCUUGUCCU
apparent Kd [2, 9]: 0.0143 µM
apparent Kd [2, 10]: 0.0271 µM

GAUGAACUAUAUGAUACCAGACAACAUGAGGAUCACCCAUGUGAUAGUCGUCCUCUGCCUGUCCCUUGGCAGCGUAUAGUUUAUC
apparent Kd [2, 9]: 0.0406 µM
apparent Kd [2, 10]: 0.102 µM

GAACAUGAGGAUCACCCAUGUGAGAAUGAUACCAGUAGAAGAAGAUGCCCUUGGCAGCGUGCGUGAGGAUCACCCAUGUAGGAGG
apparent Kd [2, 9]: 0.0242 µM
apparent Kd [2, 10]: 0.0279 µM

CGGUUUGUGAUGGAUACCAGCAGAGAAAAUGUUUAUCCUAACAUGAGGAUCACCCAUGUAUGCCCUUGGCAGCUGUUGUGGGCUG
apparent Kd [2, 9]: 0.0648 µM
apparent Kd [2, 10]: 0.0621 µM

AAACAUUGCUCAGAUACCAGACAUGAGGAUCACCCAUGUACCAAGGUACCCGAAAGGAAUGUCCCUUGGCAGCUGAGCAAUGAAA
apparent Kd [2, 9]: 0.0101 µM
apparent Kd [2, 10]: 0.0274 µM

UGUAACAUGAGGAUCACCCAUGUGAGUGAUACCAGACUAGUGUUGGUCCCUUGGCAGCACGCUGGACGAAUGUGUAGUCUAUGCG
apparent Kd [2, 7]: 0.0783 µM
apparent Kd [2, 8]: 0.0837 µM

AUAAGUAAUGUUACGUGUUUUAUUACAGAUACCAGACUAUACGUUGUCCCUUGGCAGCUGAAUUACAUGAGGAUCACCCAUGUUG
apparent Kd [2, 9]: 0.0151 µM
apparent Kd [2, 10]: 0.0173 µM

CCAUACGUAACUGAUACCAGUGUACUGACAUGAGGAUCACCCAUGUUGGGUUUUGUUGUACACCCUUGGCAGCAGAAUCGUAUGG
apparent Kd [2, 9]: 0.0689 µM
apparent Kd [2, 10]: 0.101 µM

ACGAUACGACAUGAGGAUCACCCAUGUGAUACCAGCGUGGAAACACGCCCUUGGCAGCACAAAUACUCCAAUAACGUAUCGAAAA
apparent Kd [2, 9]: 0.26 µM
apparent Kd [2, 10]: 0.24 µM

CAUUAUGUAACUGAUACCAGUGUACUGACAUGAGGAUCACCCAUGUUGGGUUUUGUUGUACACCCUUGGCAGCAGAAUCAUAAUG
apparent Kd [2, 9]: 0.0635 µM

UGACAUUGCUCAGAUACCAGACAUGAGGAUCACCCAUGUGCCAAAUACGUACAAAUAAAUGUCCCUUGGCAGCUGAGCAAUGUCU
apparent Kd [2, 9]: 0.0142 µM
apparent Kd [2, 10]: 0.266 µM

AAUAACAUGAGGAUCACCCAUGUAAAAGAUACCAGAGUGAUGAUCCUCCCUUGGCAGCUUAACGCUGAUUGGAAACAAUCAGCGA
apparent Kd [2, 7]: 0.147 µM
apparent Kd [2, 8]: 0.225 µM

UGACGAUACCUGGAUACCAGCGACAUGAGGAUCACCCAUGUAUGAGGAUCAGCCAUGUUAUGCCCUUGGCAGCCACGAAAGUCUU
apparent Kd [2, 9]: 0.0457 µM
apparent Kd [2, 10]: 0.171 µM

AGCGACAUGCGUGAUACCAGCUACAUGAGGAUCACCCAUGUACGUCAGAAAUGACUGUGUAGCCCUUGGCAGCAUAAUGCAUGUC
apparent Kd [2, 9]: 0.0409 µM
apparent Kd [2, 10]: 0.0705 µM
